Assay results taken from the RNAGym collection of RNA variant scans (doi:10.1126/science.aae0568).
This sample holds only a part of the variants without activity.

B1: tRNA (parent)
chain: GUUCCGUUGGCGUAAUGGUAACGCGUCUCCCUCCUAAGGAGAAGACUGCGGGUUCGAGUCCCGUACGGAACG

Variants of: B1
Test: yeast fitness relative to wild type (ratio to wild type); higher = fitter; tRNA-Arg(CCU), competitive growth, 37 C, YPD
Method in brief: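 The tRNA-Arg(CCU) gene variants were made by chemical synthesis with a 3% per-site mutation rate at 69 sites and inserted at the native genomic locus of Saccharomyces cerevisiae. After pooling, the strains were competed in YPD at 37°C for 24 hours in six parallel replicates. Gene amplicons from the start population and each end population were read by 100-nucleotide paired-end sequencing, and Darwinian fitness relative to wild type was taken from genotype frequency changes. Genotypes needed ≥ 100 starting reads, and estimates < 0.5 were set to 0.5.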

Row | Variant | yeast fitness
1 | C5U U16A C33U C61G A70U | ≤ 0.5
2 | C5U U16G G41C G51A C60G A70U | ≤ 0.5
3 | C5U U32G A36U | ≤ 0.5
4 | C5U G25A C49A A69U | ≤ 0.5
5 | C5U G18C C22U G50A | 0.572
6 | C5U G56A A65U | 0.854
7 | C5U G12A A40U A45G C60A G63A | ≤ 0.5
8 | C5U U19C C66G | 0.606
9 | C5U U19C C66U | 0.82
10 | G6A A20C C66A | 0.549
11 | G6A A20C C46G | 0.696
12 | C5U G51A G56A A65C | ≤ 0.5
13 | C5U G12C U32A U35A U54C | ≤ 0.5
14 | C5U C46G A65G | 0.661
15 | C5U G52A C66U | 0.584
16 | C5U C34U C60U | ≤ 0.5
17 | G6A A21C A42G | 0.692
18 | C5U U32G G63C C66U | ≤ 0.5
19 | G6A A20C A70U | 0.739
20 | C5U C61A G67A | 0.576
21 | C5U U8G U28C A36G | ≤ 0.5
22 | C5U G18C U26G | ≤ 0.5
23 | C5U G50A G63A | 0.608
24 | G6A A20G C24U | 0.612

Row | Variant | yeast fitness
25 | C5U G44C A45U | 0.657
26 | C5U G41A C55G C66U | ≤ 0.5
27 | C5U U16G A43U G58A | ≤ 0.5
28 | C5U G17C A21U A40G U47G G48C | ≤ 0.5
29 | C5U G10C C27G U28C G39C C46G A65G | ≤ 0.5
30 | C5U U7C A45C | 0.74
31 | C5U U8C A20G C30A G68U | ≤ 0.5
32 | C5U U13A C29A C31G | ≤ 0.5
33 | C5U U35A G48C C61U | 0.57
34 | C5U U7A A14G | 0.538
35 | C5U U28G C30G A40C A42U | ≤ 0.5
36 | G6A A42G | 0.848
37 | G6A A42C | 0.894
38 | G6A A42U | 0.784
39 | G6A A40G A42G U59C | 0.675
40 | C5U C62U A65C | 0.739
41 | C5U U8G A20G C34A | ≤ 0.5
42 | C5U U32C A42G | 0.531
43 | C5U G10C C30G C34U A42C G52A | ≤ 0.5
44 | G6A A45C C55G C61U | ≤ 0.5
45 | C5U G6C C11A C31G A36C | ≤ 0.5
46 | G6A A20U G25A | 0.574
47 | C5U G41A | 0.906
48 | C5U U8C U26A | 0.727

Row | Variant | yeast fitness
49 | G6A A20U C27A A57U C62A | ≤ 0.5
50 | G6A A14G C49U | 0.57
51 | C5U U19C C55A G58C | ≤ 0.5
52 | C5U U26A G56C A65C | 0.53
53 | C5U U19C C29U A42C A57G | ≤ 0.5
54 | C5U U19C A43U | 1.09
55 | G6A A40U C55G G63C | ≤ 0.5
56 | G6A A45U G48A C55A | ≤ 0.5
57 | C5U G9A | 0.972
58 | C5U G9A C22A C55G | ≤ 0.5
59 | C5U U26C A36C U64A | ≤ 0.5
60 | G6A A36U C66A G68C | ≤ 0.5
61 | G6A A20G | 0.897
62 | C5U G23A G25C | 0.65
63 | C5U G12A A40U G44U A45G C60A | ≤ 0.5
64 | G6A A21G C46A C55U G56A | ≤ 0.5
65 | C5U G25A A70U | 1.05
66 | C5U G17A C60G G67A | ≤ 0.5
67 | C5U U28C C29G C61U | 0.563
68 | G6A A40U C46A | 0.657
69 | G6A A40U U53A C61A A65U A69U | 0.511
70 | G6A A21G | 0.965
71 | C5U U19A G25C A43U | 0.758
72 | C5U G10A C27G G48C C61G | ≤ 0.5

Row | Variant | yeast fitness
73 | C5U G17A A40U A42C C49A | 0.684
74 | C5U G52C C66U | 0.57
75 | C5U U8A | 0.632
76 | C5U U13A G38C U47G C62U | ≤ 0.5
77 | C5U G50C G67A | ≤ 0.5
78 | C5U U8A C61U | 0.548
79 | G6A A15C A36U A65C | ≤ 0.5
80 | C5U U32C A57C | 0.583
81 | G6A A14G C31U A36G | ≤ 0.5
82 | C5U U28C A36C A40C A42U | ≤ 0.5
83 | C5U U28C C29G | ≤ 0.5
84 | C5U U35C C62U G68C | ≤ 0.5
85 | C5U U35C A69U | 0.536
86 | G6A A15C A20G | ≤ 0.5
87 | G6A A15C A20U | 0.56
88 | C5U G25C A42U A69U | ≤ 0.5
89 | C5U U47A G48C G51A | ≤ 0.5
90 | C5U U32A C34A A65C | ≤ 0.5
91 | C5U U7C U26C U28C C29G C34A | 0.659
92 | C5U U28G A42U | ≤ 0.5
93 | C5U G10A C66U | 0.574
94 | G6A A42C A70G | ≤ 0.5
95 | G6A A45C C46G G51C | ≤ 0.5
96 | C5U G51C C55A C62U A65U A69U | ≤ 0.5

Row | Variant | yeast fitness
97 | G6A A15C C27A C61G U64C A70U | ≤ 0.5
98 | G6A A43C C62A | 0.551
99 | G6A A36C A37G G52A A70U | ≤ 0.5
100 | C5U C46G | 0.93
101 | G6A A42C U53G G67C | ≤ 0.5
102 | C5U C34U | 0.746
103 | G6A A14C A42U G63C | ≤ 0.5
104 | C5U U32C G39A C60U C61G G68C | ≤ 0.5
105 | C5U U26G C33G G50C | ≤ 0.5
106 | C5U G58A C61U A70G | 0.797
107 | G6A A37U C62U | ≤ 0.5
108 | C5U G18A A40U U47C | 0.501
109 | C5U U7G C30U G51C C61A | ≤ 0.5
110 | C5U U13A C62U A65C | ≤ 0.5
111 | C5U U16A G63A | ≤ 0.5
112 | C5U U32G C33G | ≤ 0.5
113 | G6A A15C C22G A43C G50A | ≤ 0.5
114 | C5U G50C A70U | 0.575
115 | C5U U7A C34U G56A G67A | ≤ 0.5
116 | G6A A21G C49U | 0.791
117 | C5U U16G A65G C66U | ≤ 0.5
118 | C5U G12A | 0.959
119 | C5U G12C | 0.818
120 | C5U G10C C30A A36U A42C | ≤ 0.5

Row | Variant | yeast fitness
121 | G6A A14C A42U G56A G63C | 0.511
122 | G6A A20G C49A | 0.616
123 | G6A A21U C62U | ≤ 0.5
124 | G6A A15C U16A A21G U26A C30U C61A A69U | ≤ 0.5
125 | C5U C34U U35C A70C | ≤ 0.5
126 | C5U G44C C61U | 0.702
127 | G6A A20U C49U G50U | ≤ 0.5
128 | G6A A20C A40C A42U G56A C66G | ≤ 0.5
129 | C5U G17A C66A | 0.522
130 | C5U C49U C66A G67A | ≤ 0.5
131 | C5U U7G C30A A65C | 1.07
132 | G6A A21G G23A G58C | ≤ 0.5
133 | C5U U8A G18C G23A | ≤ 0.5
134 | C5U U13A C24U A45C | 0.671
135 | C5U G6A A15U A21G U54G | ≤ 0.5
136 | C5U U19C | 0.963
137 | C5U G17U C29G C31G A36U A37C A69C | ≤ 0.5
138 | C5U C49U G56U | 0.538
139 | C5U U64A G67U | ≤ 0.5
140 | C5U U8A G38C A42C G63A | 0.534
141 | C5U U7C C24G C27A | ≤ 0.5
142 | C5U U13C | 0.911
143 | C5U U13A | 0.842
144 | G6A A14G C33A G39C | ≤ 0.5

Row | Variant | yeast fitness
145 | C5U G48A C55U C66U | 0.521
146 | C5U G25A U32G | ≤ 0.5
147 | G6A A40G | 0.842
148 | C5U G12C A69U | 0.62
149 | C5U U8A A65U | ≤ 0.5
150 | G6A A20C G23C C27A | ≤ 0.5
151 | C5U U53G C62A | ≤ 0.5
152 | C5U G48A C55U | 0.558
153 | C5U U26G G58A | 0.924
154 | C5U U16C G18A C30A G58A G68U | ≤ 0.5
155 | C5U G17C U26G A69U | ≤ 0.5
156 | C5U U16C C55A | 0.627
157 | C5U G25C C29A | ≤ 0.5
158 | C5U C34U A40C | ≤ 0.5
159 | G6A A42U C62A | 0.53
160 | C5U U19C G56C U59A A65G | ≤ 0.5
161 | G6A A20U C46A C55G | ≤ 0.5
162 | C5U G12A C60G | ≤ 0.5
163 | G6A A15U G23A | 0.525
164 | C5U G9A C49A | 0.513
165 | G6A A20C C34A A45U C46U A57C | ≤ 0.5
166 | G6A A15G A65U | 0.607
167 | C5U U32C C33U C62U A65G | ≤ 0.5
